Assay results reported in ChEMBL document CHEMBL1125102, “Synthesis and biological evaluation of 2-styrylquinazolin-4(3H)-ones, a new class of antimitotic anticancer agents which inhibit tubulin polymerization” (J Med Chem, 1990).
≈ marks a conversion by molar mass, not a printed value. Where “and” joins values, the source holds several entries; their conditions need not be identical. Equal values may be shown once.

Key:
L1210 [1] = experiment: In vitro inhibition of L1210 murine leukemia cells by using MTT assay in cell culture; format: functional, cell-based; conditions: Mus musculus
Method in brief: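 L1210 murine leukemia cells in culture; cytotoxicity measured by MTT assay, reported as IC50 in μg/mL.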

L1210 [2] = experiment: In vivo inhibition of L1210 murine leukemia cells in mice (ip) at a dose of 200 mg/kg; format: functional, Mus musculus
Method in brief: (§1)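 L1210 murine leukemia in mice: tumor cells inoculated ip, drug injected ip one day later; efficacy expressed as % T/C at the stated dose.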

Tubulin = experiment: Inhibition of tubulin polymerization; format: functional
Method in brief: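 Glutamate-driven assembly: purified tubulin 1.0 mg/mL (10 μM) in 1.0 M monosodium glutamate pH 6.6, 1.0 mM MgCl2, 4% (v/v) DMSO, preincubated with drug 15 min at 37 °C, chilled, GTP added, then warmed 0→37 °C in cuvettes with turbidity read-out. IC50 = drug level halving extent of polymerization, obtained graphically in triplicate experiments.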

L1210 [3] = experiment: In vivo inhibition of L1210 murine leukemia cells in mice (ip) at a dose of 50 mg/kg; format: functional, Mus musculus; method in brief: as §1
L1210 [4] = experiment: In vivo inhibition of L1210 murine leukemia cells in mice (ip) at a dose of 100 mg/kg; format: functional, Mus musculus; method in brief: as §1
[5] = Antitumor activity against murine sarcoma M531 cells was determined after (ip) administration of a dose of 120 mg/kg, ip; format: functional, Mus musculus; conditions: route intraperitoneal
[6] = Antitumor activity against murine melanoma B16 cells was determined after (ip) administration of a dose of 50 mg/kg, ip; format: functional, Mus musculus; conditions: route intraperitoneal
[7] = Antitumor activity against murine melanoma B16 cells was determined after (ip) administration of a dose of 200 mg/kg, ip; format: functional, Mus musculus; conditions: route intraperitoneal
[8] = Antitumor activity against human melanoma xenograft LOX (SC) cells was determined after (ip) administration of a dose of 60 mg/kg; format: functional
MX1 [9] = experiment: Antitumor activity against human mammary tumor xenograft MX-1(SRC) cells was determined after (ip) administration of a dose of 120 mg/kg; format: functional
[10] = Antitumor activity against murine melanoma B16 cells was determined after (ip) administration of a dose of 300 mg/kg, ip; format: functional, Mus musculus; conditions: route intraperitoneal
[11] = Antitumor activity against human melanoma xenograft LOX (SC) cells was determined after (ip) administration of a dose of 120 mg/kg; format: functional
[12] = Antitumor activity against human melanoma xenograft LOX (SC) cells was determined after (ip) administration of a dose of 240 mg/kg; format: functional
MX1 [13] = experiment: Antitumor activity against human mammary tumor xenograft MX-1(SRC) cells was determined after (ip) administration of a dose of 240 mg/kg; format: functional
MX1 [14] = experiment: Antitumor activity against human mammary tumor xenograft MX-1(SRC) cells was determined after (ip) administration of a dose of 60 mg/kg; format: functional
L1210 [15] = experiment: (§2) Antitumor activity against murine leukemia P388 cells was determined after (ip) administration of a dose of 120 mg/kg; format: functional, Mus musculus
P388 [16] = experiment: as §2; format: functional, Mus musculus
[17] = Antitumor activity against murine sarcoma M531 cells was determined after (ip) administration of a dose of 240 mg/kg, ip; format: functional, Mus musculus; conditions: route intraperitoneal
L1210 [18] = experiment: (§3) Antitumor activity against […] was determined after (ip) administration of a dose of 60 mg/kg; format: functional, Mus musculus
P388 [19] = experiment: as §3; format: functional, Mus musculus
[20] = Antitumor activity against murine melanoma B16 cells was determined after (ip) administration of a dose of 400 mg/kg, ip; format: functional, Mus musculus; conditions: route intraperitoneal
[21] = Antitumor activity against murine melanoma B16 cells was determined after (ip) administration of a dose of 100 mg/kg, ip; format: functional, Mus musculus; conditions: route intraperitoneal
L1210 [22] = experiment: In vivo inhibition of L1210 murine leukemia cells in mice (ip) at a dose of 25 mg/kg; format: functional, Mus musculus; method in brief: as §1
L1210 [23] = experiment: In vivo inhibition of L1210 murine leukemia cells in mice (ip) at a dose of 240 mg/kg; format: functional, Mus musculus; method in brief: as §1
L1210 [24] = experiment: In vivo inhibition of L1210 murine leukemia cells in mice (ip) at a dose of 12 mg/kg; format: functional, Mus musculus; method in brief: as §1
L1210 [25] = experiment: […]; format: functional, Mus musculus; conditions: dose 150 mg/kg
Method in brief: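 Murine L1210 leukemia cells were inoculated intraperitoneally into mice. Drug was injected intraperitoneally one day after tumor inoculation. Therapeutic efficacy was read out as % T/C at the stated dose in mg/kg.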

Row | SMILES | IC50 (L1210 [1]) [µg/mL] | T/C (L1210 [2]) [%] | IC50 (Tubulin) [µM] | also measured
1 | Oc1nc(/C=C/c2ccccc2)nc2cc(N3CCCCC3)c(F)cc12 | 0.2 (≈ 0.572 µM) | 85 | > 40 | 
2 | Sc1nc(/C=C/c2ccccc2)nc2ccc(Cl)cc12 | > 1 |  | > 40 | T/C (L1210 [3]): 94%
3 | Oc1nc(/C=C/c2ccccc2)nc2sccc12 | > 1 | 92 | > 40 | 
4 | CN1CCN(c2cc3nc(/C=C/c4ccccc4)nc(O)c3cc2F)CC1 | 0.2 (≈ 0.549 µM) |  | > 40 | T/C (L1210 [3]): 100%
5 | Nc1ccc2nc(/C=C/c3ccccc3)nc(O)c2c1 | 0.6 (≈ 2.28 µM) |  | > 40 | 
6 | O=c1oc(/C=C/c2ccccc2)nc2c(O)nc(O)nc12 | > 1 |  | > 40 | T/C (L1210 [3]): 94%
7 | Cc1cccc2nc(/C=C/c3ccccc3)nc(O)c12 | 0.03 (≈ 0.114 µM) | 100 | > 40 | 
8 | Oc1nc(/C=C/c2ccccc2)nc2ccc(Cl)cc12 | 0.001 (≈ 0.00354 µM) |  | 2.5 | T/C (L1210 [3]): 146%
9 | Oc1nc(/C=C/c2ccccc2)nc2ccc(I)cc12 | 0.3 (≈ 0.802 µM) | 117 | 1.4 | 
10 | Oc1nc(/C=C/c2ccccc2)nc2c(Cl)cccc12 | > 1 |  | > 40 | 
11 | Oc1ccc2nc(/C=C/c3ccccc3)nc(O)c2c1 | 0.006 (≈ 0.0227 µM) |  | > 40 | T/C (L1210 [4]): 99%
12 | COc1ccc2nc(/C=C/c3ccccc3)[nH]c(=O)c2c1 | 0.001 (≈ 0.00359 µM) |  | 2 | T/C (L1210 [3]): 173%; T/C [5]: 136%; T/C [6]: 129%; T/C [7]: 197% and 141%; T/C [8]: 142%; T/C (MX1 [9]): 16%; T/C [10]: 158%; T/C [11]: 142%; T/C [12]: 153%; T/C (MX1 [13]): -81%; T/C (MX1 [14]): 21%; T/C (L1210 [15]): 225%; T/C (P388 [16]): 174%; T/C [17]: 154%; T/C (L1210 [18]): 158%; T/C (P388 [19]): 135%; T/C [20]: 190%; T/C [21]: 145%
13 | COc1ccc2c(O)nc(/C=C/c3ccccc3)nc2c1 | 0.001 (≈ 0.00359 µM) | 100 | 5.7 | 
14 | Cc1ccc2nc(/C=C/c3ccccc3)nc(O)c2c1 | 0.02 (≈ 0.0762 µM) |  | 2 | T/C (L1210 [22]): 107%
15 | Oc1nc(CC(c2ccccc2)N2CCOCC2)nc2ccc(Cl)cc12 (configuration not stated) |  | 125 | > 40 | 
16 | Cc1nc(/C=C/c2ccccc2)nc(O)c1C | > 1 |  | > 40 | T/C (L1210 [3]): 89%
17 | Oc1nc(Cc2ccccc2)nc2ccc(Cl)cc12 | > 1 |  | > 40 | 
18 | Nn1c(/C=C/c2ccccc2)nc2ccc(Cl)cc2c1=O | > 1 |  | > 40 | T/C (L1210 [3]): 90%
19 | Oc1nc(/C=C/c2ccccn2)nc2ccc(Cl)cc12 | 0.61 (≈ 2.15 µM) | 91 | > 40 | 
20 | Oc1nc(/C=C/c2ccccc2)nc2cc(Cl)c(F)cc12 | 0.007 (≈ 0.0233 µM) |  | > 40 | T/C (L1210 [4]): 111%
21 | Oc1nc(/C=C/c2ccccc2)nc2ccc(F)cc12 | 0.05 (≈ 0.188 µM) |  | 5.4 | T/C (L1210 [4]): 129%

Row | SMILES | IC50 (L1210 [1]) [µg/mL] | T/C (L1210 [2]) [%] | IC50 (Tubulin) [µM] | also measured
22 | Oc1nc(/C=C/c2ccccc2)nc2ccc3ncccc3c12 | 0.4 (≈ 1.34 µM) |  | > 40 | T/C (L1210 [3]): 95%
23 | O=c1[nH]c(/C=C/c2ccccc2)nc2ccccc12 | 0.02 (≈ 0.0806 µM) |  | 11 | T/C (L1210 [23]): 133%
24 | O=c1[nH]c(=O)c2nc(/C=C/c3ccccc3)nc(O)c2[nH]1 | > 1 |  | > 40 | T/C (L1210 [3]): 93%
25 | CCOc1ccc2nc(/C=C/c3ccccc3)nc(O)c2c1 | 0.4 (≈ 1.37 µM) |  | > 40 | 
26 | Oc1nc(CCc2ccccc2)nc2ccc(Cl)cc12 | 0.01 (≈ 0.0351 µM) | 113 | 7.3 | 
27 | CC(=O)Oc1ccc2nc(/C=C/c3ccccc3)nc(O)c2c1 | 0.3 (≈ 0.979 µM) | 78 | 4 | 
28 | CCN(CC)CCCC(C)Nc1nc(/C=C/c2ccccc2)nc2ccc(Cl)cc12 (configuration not stated) |  |  | > 40 | T/C (L1210 [24]): 105%
29 | O=S1(=O)N=C(/C=C/c2ccccc2)Nc2ccccc21 | > 1 | 91 | > 40 | 
30 | COc1cc2nc(/C=C/c3ccccc3)nc(O)c2cc1OC | 0.03 (≈ 0.0973 µM) | 96 | 3.3 | 
31 | C/C=C/c1nc(O)c2ccccc2n1 | > 1 |  | > 40 | 
32 | C/C=C/c1nc(O)c2cc(Cl)ccc2n1 | > 1 | 95 | > 40 | 
33 | Oc1nc(/C=C/c2ccccc2)nc2cc(Cl)ccc12 | > 1 |  | 17 | 
34 | Oc1nc(/C=C/c2ccccc2)nc2cccc(Cl)c12 | > 1 |  | > 40 | T/C (L1210 [4]): 100%
35 | Cn1c(/C=C/c2ccccc2)nc(=O)c2cc(Cl)ccc21 | 0.04 (≈ 0.135 µM) |  | > 40 | T/C (L1210 [3]): 96%
36 | O=c1c2cc(Cl)ccc2nc2n1NC(c1ccccc1)C2 (configuration not stated) | > 1 |  | > 40 | 
37 | Oc1nc(C#Cc2ccccc2)nc2ccc(Cl)cc12 | 0.002 (≈ 0.00712 µM) | 125 | > 40 | 
38 | Nc1ccccc1C(=O)Oc1ccc2nc(/C=C/c3ccccc3)nc(O)c2c1 | > 1 |  | > 40 | T/C (L1210 [25]): 99%
39 | COc1ccc2nc(CC(c3ccccc3)N3CCCCC3)nc(O)c2c1 (configuration not stated) | 0.001 (≈ 0.00275 µM) |  | 14 | T/C (L1210 [4]): 107%
40 | CN1CCN(C(Cc2nc(O)c3cc(Cl)ccc3n2)c2ccccc2)CC1 (configuration not stated) |  |  | 5.3 | T/C (L1210 [4]): 100%
41 | Cc1nc(O)c2cc(Cl)ccc2n1 | > 1 |  | > 40 | 
42 | Oc1nc(/C=C/c2ccccc2)nc2ccc(Br)cc12 | 0.01 (≈ 0.0306 µM) |  | 2 | T/C (L1210 [22]): 133%
